# A selection: hits, their analogues and other compounds. The true share with any hit is near 1.2%.
# procasp3 activ: activators of human procaspase-3; recombinant procaspase-3 D3A, Ac-DEVD-pNA absorbance 405 nm; P42574; activation, % at 8.5 µM; hit rate 0.11% among 330,000;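 active = activation above the mean of all tested compounds plus 3 SD, cut at about 21% in these data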;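 note: 0% = DMSO alone and 100% = DMSO wells spiked with extra 5 µM PC-3 D3A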
#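 Evaluation: percent activation relative to control range; Material: Procaspase-3 D3A mutant, all three cleavage aspartates alanine; Compound: single dose, 8.5 µM nominal compound, 0.8% DMSO; Replication: one well per compound; Signal: absorbance at 405 nm, 0 and 120 min; Schedule: 1 h preincubation plus 2 h reaction at 25 °C.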
# proCasp7 act: counter-screen: procaspase-7 (human) activation; P55210; activation, % at 8.5 µM; hit rate 0.093% among 330,000; recombinant procaspase-7, Ac-DEVD-pNA absorbance 405 nm; D23A/D198A/D206A triple mutant, cannot self-cleave; scale: DMSO 0, 5 µM enzyme 100; AID 463210;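 active = percent activation above the screen-wide mean plus 3 SD, cut at about 25% in these data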
#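 System: Uncleavable procaspase-7 mutant enzyme; Amount: 2 µM procaspase-7 mutant as dispensed; Schedule: 1 h compound preincubation, 2 h substrate cleavage, 25 °C; Measured by: 405 nm absorbance of p-nitroaniline; Evaluation: percent activation from buffer-corrected 0–120 min absorbance change; Control set: low DMSO alone, high DMSO plus 5 µM PC-7.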
# PP5 inh: inhibitors of human protein phosphatase 5 (PP5); purified PP5c, OMFP substrate fluorescence; inhibition, % at 6.7 µM; hit rate 0.18% among 320,000; P53041;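 active = inhibition above the campaign's mean inhibition across all tested compounds plus 3 SD, cut at about 9.5% in these data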;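 note: 0% = DMSO only and 100% = 100 µM cantharidin control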
# Target sequence (P53041 whole entry, looked up): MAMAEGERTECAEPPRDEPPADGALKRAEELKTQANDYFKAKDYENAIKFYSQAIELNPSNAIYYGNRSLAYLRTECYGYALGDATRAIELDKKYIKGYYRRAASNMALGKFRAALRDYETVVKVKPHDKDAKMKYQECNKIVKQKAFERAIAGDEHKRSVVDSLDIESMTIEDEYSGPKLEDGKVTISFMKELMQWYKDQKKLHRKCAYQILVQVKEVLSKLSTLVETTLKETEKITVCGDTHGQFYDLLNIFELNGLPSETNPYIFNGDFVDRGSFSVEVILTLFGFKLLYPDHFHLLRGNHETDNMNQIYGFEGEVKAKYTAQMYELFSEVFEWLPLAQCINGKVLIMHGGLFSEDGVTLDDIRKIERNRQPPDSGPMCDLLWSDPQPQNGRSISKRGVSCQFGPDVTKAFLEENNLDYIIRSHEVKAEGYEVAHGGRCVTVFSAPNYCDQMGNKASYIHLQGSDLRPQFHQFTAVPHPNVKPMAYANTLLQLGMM
# PP1 counter: PP1-alpha (human) inhibition in PP5 counter-screen | inhibition, % at 6.7 µM | purified PP1alpha, OMFP fluorescence | hit rate 0.9% among 320,000 | P62136;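 active = inhibition above the mean inhibition of all tested compounds plus 3 SD, computed separately for each screening campaign, cut at about 15% in these data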
# PP1 confirm: human PP1 phosphatase inhibition, confirmation; hit rate 52% among 1,900; inhibition, % at 6.7 µM; shares compounds with PP1 counter; purified PP1alpha, OMFP substrate fluorescence; AID 2358;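 active = mean PP1 inhibition above a set limit taken from the earlier primary screen, cut at about 15% in these data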
# PP5 counter: inhibits human PP5 phosphatase in PP1 counter-screen | hit rate 4% among 1,900 | inhibition, % at 6.7 µM | shares compounds with PP1 counter | purified PP5c, OMFP fluorescence | AID 2360;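 active = mean PP5 inhibition over triplicate wells above about 9.5% taken from the earlier PP1 screen, limit read from the data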
# * = called active by the depositor; / = not tested or not shown.
SMILES,procasp3 activ,proCasp7 act,PP5 inh,PP1 counter,PP1 confirm,PP5 counter
COc1ccccc1C(=O)C1CCCN(C(=O)c2cc(CC(C)C)nc(C)n2)C1 (stereo unspecified),-1.9,-0.7,-0.3,1.6,/,/
CN(c1ccccc1)S(=O)(=O)c1ccc(C(=O)Nc2nnc(-c3ccco3)o2)cc1,-6.0,-9.8,5.5,22.3*,20.4*,2.4
Cc1ccc(-n2c(O)c(/C=N/NC(=O)C3COc4ccccc4O3)c3ccccc3c2=O)cc1 (stereo unspecified),-58.7,-55.5,-0.8,19.0*,27.3*,-1.6
CN(CCOc1ccccc1)CCOc1ccccc1,1.9,-9.8,-1.1,-4.5,/,/
COc1ccc(NC(=O)CSc2nc3nc(-c4cccs4)cc(C(F)(F)F)c3c(=O)[nH]2)c(OC)c1,5.5,4.6,0.9,-0.6,/,/
O=C(CSc1nnc2c(n1)[nH]c1ccccc12)NCc1ccccc1F,-0.9,-13.2,1.1,22.5*,-2.2,-5.8
CCCCC(=O)NC(c1ccccc1Cl)c1ccc2cccnc2c1O (stereo unspecified),2.4,10.1,3.0,27.4*,19.3*,-3.9
Cc1cccn2c(=O)nc(SCC(=O)N3CCC(Cc4ccccc4)CC3)nc12,-12.0,-5.8,2.3,-2.6,/,/
CCN(CC)S(=O)(=O)c1ccc(C(=O)Nc2nnc(NC(=S)Nc3ccccc3)s2)cc1,-2.7,-12.7,3.8,42.7*,28.9*,0.9
CC[C@]1(C(=O)OC)[C@H]2C(=O)N(Cc3ccccc3)C(=O)[C@H]2[C@H]2CN=C(SCC3CC3)N21,-11.1,-1.3,/,/,/,/
C#CCOCCOCCOCCNc1nc(N2CCN(C(=O)CCCCCCCCCCNC(=O)[C@H](CO)n3cc(CCCSC)nn3)CC2)nc(N2CCN(C(=O)CCCCCCCCCCNC(=O)[C@H](CCCN=C(N)N)n3cc(C[C@@H](C)CC)nn3)CC2)n1,-5.8,0.9,7.2,46.4*,29.6*,1.0
CCn1c(=O)c(C(=O)NNC(=O)c2ccccc2F)c(O)c2ccccc21,0.4,-2.0,0.8,8.2,/,/
COc1ccc(C(=O)NCC(c2ccccc2)N2CCCC2)cc1S(=O)(=O)N1CCOCC1 (stereo unspecified),2.6,-2.1,-1.7,-3.4,/,/
CCOC(=O)c1cnc(-n2nc(C)cc2C)nc1NC1CCCCC1,-2.0,1.3,5.8,55.2*,53.9*,0.7
CCCn1nnc(NC(=O)/C=C/c2cc(Br)ccc2OC)n1,5.2,2.1,1.6,-5.5,/,/
O=C(CSc1nnc2c(n1)[nH]c1ccc(F)cc12)Nc1ccccc1F,-3.0,-1.4,0.6,-1.2,/,/
CCn1c(=O)c(C(=O)Nc2ncccc2C)c(O)c2ccccc21,2.2,3.0,-1.5,21.3*,25.4*,-1.3
O=C(Cc1ccc(S(=O)(=O)N2CCOCC2)s1)N(Cc1ccccc1)c1ccccc1,4.7,7.7,0.6,58.0*,4.2,-1.7
O=C(O)COc1ccccc1/C=N/NC(=O)CSc1nnc(SCc2ccc(Cl)cc2)s1,7.4,-6.0,2.6,0.4,/,/
CC(C)(C)C1CCC2(CC1)Nc1cccc3cccc(c13)N2,6.7,-0.6,-1.3,31.2*,25.1*,4.0
O=C(NCCCNC(=O)c1ccco1)c1ccc(F)cc1,1.8,-3.1,1.2,-0.3,/,/
O=C(O)CN1C(=O)/C(=C\C(Br)=C\c2ccccc2)SC1=S,-22.2,-4.0,1.3,2.2,/,/
CCCn1c(N)c(C(=O)CSc2nc(C)nc3sc(C)c(C)c23)c(=O)[nH]c1=O,-10.3,1.7,-1.6,22.3*,-0.6,-4.0
C(=N\Nc1nc2ccccc2[nH]1)/c1ccccc1,6.1,3.3,0.1,-7.6,/,/
CN(Cc1ccccc1Br)C(=O)CSc1nnnn1C1CC1,9.2,-7.0,-1.4,-3.6,/,/
SMILES,procasp3 activ,proCasp7 act,PP5 inh,PP1 counter,PP1 confirm,PP5 counter
CN(C)CCOc1ccc(/C(=C(/CCCl)c2ccccc2)c2ccccc2)cc1,7.7,-4.1,5.2,21.1*,-8.7,-1.0
COc1cccc(NC(=O)c2nnn(CC(=O)Nc3cc(C)cc(C)c3)c2N)c1,1.4,11.3,3.8,5.5,/,/
CC(C)(C)/C(O)=C(/C#N)c1nc2ccccc2[nH]1,7.6,2.0,4.8,3.1,/,/
COC(=O)c1ccc2c(c1)C(C)(C)C(/C=C/c1ccccc1O)=[N+]2C,-13.7,2.6,4.9,18.9*,13.1,-3.7
O=C(NCC1CCCO1)c1nc(Cn2ccc([N+](=O)[O-])n2)no1 (stereo unspecified),-16.8,-40.4,4.7,21.1*,-5.2,-5.3
CCCC(=O)NC(c1ccccc1)c1ccc2cccnc2c1O (stereo unspecified),-3.1,5.3,-1.6,3.0,/,/
COc1ccc(S(=O)(=O)N2CCCC2CNC(=O)C(=O)NCc2ccc(C)cc2)cc1 (stereo unspecified),-3.4,2.0,-0.9,-2.7,/,/
CN(CC(=O)Nc1ccc(Cl)c(C(F)(F)F)c1)C(=O)CCCNC(=O)c1ccc(Cl)cc1,5.0,3.1,5.2,-1.4,/,/
CC(=O)Oc1ccc(C(=O)Nc2cccc(C(=O)NC(C)(C)C)c2)cc1,-0.2,-8.2,2.5,-1.4,/,/
COc1ccc(S(=O)(=O)N(CC(=O)N2CCCCCC2)c2ccccc2OC)cc1,3.8,-3.9,-0.3,-2.3,/,/
CSCCC(NC(=O)c1ccc([N+](=O)[O-])cc1Cl)C(=O)OCC(=O)NC(=O)CN1CCCC1=O (stereo unspecified),-0.6,7.0,-0.7,39.1*,-1.2,-2.8
COc1ccccc1Sc1nc(-c2ccccn2)ncc1OC,1.2,-3.1,3.5,43.9*,45.8*,-6.0
O=C(c1ccc(F)cc1)C1CCN(C(=S)Nc2ccccc2)CC1,-2.1,-2.5,1.3,-2.3,/,/
Cc1ccc(NC(=O)COC(=O)c2ccc3c(c2)NC(=O)C2CCCN32)cc1 (stereo unspecified),-2.6,0.9,-0.5,18.6*,11.0,5.4
O=C(O)c1nn(CC(=O)N(C2CCCCC2)C2CCCCC2)c(=O)c2ccccc12,10.3,1.4,1.9,0.7,/,/
COc1ccc(/C=C2\SC(=S)N(CCC(=O)N(CCO)c3ccccc3)C2=O)cc1OC,3.2,-5.2,-0.5,-1.4,/,/
COc1cnc(-c2ccccn2)nc1Sc1ccc(C)cc1,-8.0,4.8,6.4,47.5*,50.6*,-1.6
CCOC(=O)C[C@H]1c2cc(F)ccc2S(=O)(=O)N1c1cccc(OC)c1,3.6,6.9,3.6,-3.1,/,/
O=C(Nc1ccc(OC(F)(F)F)cc1)c1cnccn1,-3.6,-4.2,-0.7,-3.4,/,/
CCCn1c(=O)c(C(=O)NNC(=O)c2cccc([N+](=O)[O-])c2)c(O)c2ccccc21,0.5,-13.1,0.1,19.8*,19.2*,-0.9
CCOC(=O)N1CCN(S(=O)(=O)c2ccc(C(=O)NNc3nc4c(C)cccc4s3)cc2)CC1,-15.8,-14.6,4.7,5.0,/,/

# Screening results: PubChem, The Scripps Research Institute Molecular Screening Center
